Experimental data as given in ChEMBL document CHEMBL4428067, “Drug Discovery against Psoriasis: Identification of a New Potent FMS-like Tyrosine Kinase 3 (FLT3) Inhibitor, 1-(4-((1H-Pyrazolo[3,4-d]pyrimidin-4-yl)oxy)-3-fluorophenyl)-3-(5-(tert-butyl)isoxazol-3-yl)urea, That Showed Potent Activity in a Psoriatic Animal Model” (J Med Chem, 2016).

Tests used:
[1] = target: T1, Receptor-type tyrosine-protein kinase FLT3 (Homo sapiens, UniProt P36888); assay: Inhibition of recombinant human N-terminal GST-tagged FLT3 (564 to end residues) expressed by baculovirus in Sf21 insect cells measured after 10 mins in presence of [gamma-33P]ATP by scintillation counter method
T1 sequence (P36888 whole entry): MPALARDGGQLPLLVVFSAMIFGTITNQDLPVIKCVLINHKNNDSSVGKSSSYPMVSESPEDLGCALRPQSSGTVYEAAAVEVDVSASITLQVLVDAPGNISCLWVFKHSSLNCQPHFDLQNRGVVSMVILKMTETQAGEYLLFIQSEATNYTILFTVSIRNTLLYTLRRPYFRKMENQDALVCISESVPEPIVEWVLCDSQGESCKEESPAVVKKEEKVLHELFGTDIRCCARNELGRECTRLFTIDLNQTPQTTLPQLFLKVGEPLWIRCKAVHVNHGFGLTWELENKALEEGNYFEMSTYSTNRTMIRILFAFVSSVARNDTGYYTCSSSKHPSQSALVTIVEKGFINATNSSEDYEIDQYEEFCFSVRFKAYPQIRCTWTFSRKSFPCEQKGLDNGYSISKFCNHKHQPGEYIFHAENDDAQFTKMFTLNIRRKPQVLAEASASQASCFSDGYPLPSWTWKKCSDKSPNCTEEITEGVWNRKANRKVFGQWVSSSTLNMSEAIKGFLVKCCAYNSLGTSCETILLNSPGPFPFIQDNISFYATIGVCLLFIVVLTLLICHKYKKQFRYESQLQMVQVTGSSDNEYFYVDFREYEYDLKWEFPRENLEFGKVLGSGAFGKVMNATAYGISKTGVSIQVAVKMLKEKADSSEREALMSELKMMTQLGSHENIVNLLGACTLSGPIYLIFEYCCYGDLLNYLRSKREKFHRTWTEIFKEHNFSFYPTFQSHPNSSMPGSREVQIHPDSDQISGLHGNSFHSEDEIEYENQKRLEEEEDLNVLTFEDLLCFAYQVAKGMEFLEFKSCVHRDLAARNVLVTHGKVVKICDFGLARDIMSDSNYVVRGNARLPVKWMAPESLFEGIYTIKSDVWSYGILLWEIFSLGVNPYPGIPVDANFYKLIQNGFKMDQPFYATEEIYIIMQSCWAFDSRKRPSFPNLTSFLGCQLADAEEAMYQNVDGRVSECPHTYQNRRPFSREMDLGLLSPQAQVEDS

[2] = target: T2, Receptor-type tyrosine-protein kinase FLT3 (Mus musculus) (UniProt Q00342); assay: Inhibition of FLT3 in Balb/c mouse BMDCs assessed as suppression of FLT3L-induced pDC formation measured as lower right quadrant cells level treated on day 9 post 9 days of FLT3L-stimulation measured after 24 hrs by CD11c PerCP and CD45R/B220 FITC staining based flow cytometric analysis (reference value: 2.8%); set-up: scale not given: the % may be the effect or the level left
T2 sequence (whole entry): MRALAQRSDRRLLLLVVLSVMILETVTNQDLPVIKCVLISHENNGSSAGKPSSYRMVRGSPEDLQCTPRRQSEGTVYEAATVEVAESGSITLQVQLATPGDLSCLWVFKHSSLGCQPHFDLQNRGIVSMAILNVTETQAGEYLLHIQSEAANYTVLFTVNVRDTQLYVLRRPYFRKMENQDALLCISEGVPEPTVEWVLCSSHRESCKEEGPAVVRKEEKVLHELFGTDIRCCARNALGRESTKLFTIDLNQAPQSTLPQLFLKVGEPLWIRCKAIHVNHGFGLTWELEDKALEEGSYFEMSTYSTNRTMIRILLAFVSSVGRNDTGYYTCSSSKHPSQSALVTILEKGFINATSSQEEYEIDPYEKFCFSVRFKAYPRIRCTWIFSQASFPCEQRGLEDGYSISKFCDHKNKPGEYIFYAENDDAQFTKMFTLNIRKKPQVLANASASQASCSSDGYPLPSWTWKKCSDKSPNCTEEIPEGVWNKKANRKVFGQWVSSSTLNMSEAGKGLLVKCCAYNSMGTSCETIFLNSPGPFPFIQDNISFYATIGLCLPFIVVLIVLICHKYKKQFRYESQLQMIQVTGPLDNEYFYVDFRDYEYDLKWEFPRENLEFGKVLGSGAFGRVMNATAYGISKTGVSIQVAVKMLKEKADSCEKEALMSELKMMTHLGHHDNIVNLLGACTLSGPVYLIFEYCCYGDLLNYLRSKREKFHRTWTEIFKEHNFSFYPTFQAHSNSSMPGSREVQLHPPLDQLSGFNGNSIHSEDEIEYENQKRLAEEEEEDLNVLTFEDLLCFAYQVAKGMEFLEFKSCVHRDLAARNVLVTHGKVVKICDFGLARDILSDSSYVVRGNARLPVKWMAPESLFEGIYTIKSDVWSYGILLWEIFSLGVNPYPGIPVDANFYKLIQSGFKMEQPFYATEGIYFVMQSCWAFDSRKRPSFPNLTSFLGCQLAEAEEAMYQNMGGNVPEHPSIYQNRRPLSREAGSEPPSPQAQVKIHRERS
How it was run: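 BALB/c bone marrow cells were cultured at 1×10^6/ml with FLT3L in supplemented RPMI-1640 for 9 days. Compound in DMSO or 0.1% DMSO was added on day 9 for 24 h. Cells were stained for 30 min with CD11c PerCP plus B220 FITC (pDC: CD11c+ B220+) or MHC II FITC (mDC: CD11c+ MHC II+), then analysed by flow cytometry. Three independent experiments.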

[3] = species: Mus musculus; assay: Antipsoriatic activity in K14-VEGF transgenic mouse model of psoriasis assessed as decrease in DC cells expressing FLT3 and CD11c in psoriatic lesion at 0.05% applied tropically over lesion for continuous 29 days by flow cytometric analysis relative to control; format: functional
[4] = species: Mus musculus; assay: Antipsoriatic activity in K14-VEGF transgenic mouse model of psoriasis assessed as lower left quadrant DC cells expressing FLT3 and CD11c in psoriatic plaque lesion at 0.05% applied tropically over lesion for continuous 29 days by flow cytometric analysis (reference value: 72.7%); format: functional
[5] = species: Mus musculus; assay: Antipsoriatic activity in K14-VEGF transgenic mouse model of psoriasis assessed as decrease in STAT3 phosphorylation in psoriatic lesion at 0.05% applied tropically over lesion for continuous 29 days by immunohistochemical analysis relative to vehicle control; format: functional; set-up: scale not given: the % may be the effect or the level left
How it was run: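 K14-VEGF mice were treated topically with 0.05% cream or vehicle for 29 days, n=3 per group. Ear skin was paraffin-embedded, cut into 4-µm sections and immunostained. Staining was quantified in 5 random fields, reported as mean ± SD.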

[6] = species: Mus musculus; assay: Antipsoriatic activity in K14-VEGF transgenic mouse model of psoriasis assessed as lower left quadrant FLT3+/CD11c+/B220+ pDC cells in psoriatic plaque lesion at 0.05% applied tropically over lesion for continuous 29 days by flow cytometric analysis (reference value: 63.7%)
[7] = species: Mus musculus; assay: Antipsoriatic activity in K14-VEGF transgenic mouse model of psoriasis assessed as lower left quadrant FLT3+/CD11c+/MHC-II+ mDC cells in psoriatic plaque lesion at 0.05% applied tropically over lesion for continuous 29 days by flow cytometric analysis (reference value: 35.2%)

IC50 [1]: 5 nM
Activity [2]: 4.63%
SMILES: CC(C)(C)c1cc(NC(=O)Nc2ccc(Oc3ncnc4[nH]ncc34)c(F)c2)no1
inhibition (INH) [3]: 69.6%
Activity [4]: 89.5%
Activity [5]: 64%
Activity [6]: 89.9%
Activity [7]: 8.58%
